From PMC4051287 (Molecular cancer therapeutics, 2014)
Square brackets hold non-standard residues; d marks the D form. Peptide text beside a SMILES is read from it. * marks the point of attachment. Dolaproine = CO[C@@H]([C@@H]1CCCN1)[C@@H](C)C(=O)O; Dil = CC[C@H](C)[C@H](NC)[C@@H](CC(=O)O)OC; X1 = C[C@@H](N*)[C@@H](O)c1ccccc1; NMeV = CN[C@H](C(=O)O)C(C)C

Tests used:
Py230 tumors = assay: Therapeutic study, Py230 syngeneic tumors; type: in vivo, mice
How it was run: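 Tumors reach 5–7 mm diameter in 5–6 weeks. Test compound (MMAE conjugate) dosed at 0.2mg/kg MMAE, ~6.5 nanomoles of conjugate. Free MMAE and controls run alongside. Tumor volume followed.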

[1] = cited from earlier work

CC[C@H](C)[C@@H]([C@@H](CC(=O)N1CCC[C@H]1[C@H](OC)[C@@H](C)C(=O)N[C@H](C)[C@@H](O)c1ccccc1)OC)N(C)C(=O)[C@@H](NC(=O)[C@@H](NC)C(C)C)C(C)C [MMAE, Monomethylauristatin E] (H-[NMeV]V[Dil][Dolaproine]-X1)
final tumor mass, dose finding (Py230 tumors; Py230, MMAE at concentrations up to 0.6mg/kg): Only the tumors treated at the highest dose had a reduction in final mass | effect on tumor growth (Py230 tumors; Py230, immunocompetent mice, 0.2mg/kg MMAE): no impact on tumor growth | maximum tolerated dose [1]: 0.5 to 1.0 mg/kg
